Measured values published in ChEMBL document CHEMBL1121947 (J Med Chem, 1982).

Tests used:
[1] = pKA value was determined; Experiment 1; format: physicochemical
[2] = pKA value was determined; Experiment 2; format: physicochemical
[3] = molecular target: GABA-A receptor; anion channel; assay: Inhibition of [3H]GABA binding to Gamma-aminobutyric acid receptor of rat brain synaptosomal membranes; format: cell membranes, Membrane
Outline: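 Rat brain synaptic membranes (0.8–1.2 mg protein) were incubated in triplicate for 5 min at 4 °C in 0.05 M Tris-citrate pH 7.1 with 5 nM [3H]GABA, plus 1 mM GABA or 100 µM test agent. Protein was measured by Lowry.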

GABA transporter = GABA transporter (Rattus norvegicus, UniProt P31647+P23978+P31646+P48056); assay: Inhibition of high affinity neuronal GABA uptake by synaptosomes of rat brain membrane; format: functional, subcellular

Structure (SMILES) | pKa [1] | pKa [2] | IC50 [3] | IC50 (GABA transporter)
O=C(O)[C@H]1CNC[C@@H](O)C1 | 3.5 | 8.9 | > 100 µM | 173 µM
CC(=O)N[C@@H]1CNC[C@H](C(=O)O)C1 | 3 | 8.6 | > 100 µM | 240 µM
NCCCC(=O)O [GAMMA-AMINOBUTYRIC ACID] | 4 | 10.7 |  | 
O=C(O)C1CCNCC1 [ISONIPECOTIC ACID] | 3.8 | 10.5 | 0.33 µM | > 300 µM
O=C(O)C1CCCNC1 (configuration not stated) [NIPECOTIC ACID] | 3.9 | 10.3 | > 100 µM | 

More lines, now with the values ahead:

pKa [1] | pKa [2] | IC50 [3] | IC50 (GABA transporter) | Structure (SMILES)
3.7 | 10 | 12 µM | > 300 µM | O=C(O)[C@@H]1CCNC[C@@H]1O
3.1 | 9.4 | > 100 µM | 203 µM | O=C(O)[C@H]1CNCC[C@@H]1O
3.6 | 9.3 | 43 µM | > 300 µM | O=C(O)[C@@H]1CCNC[C@H]1O
3.4 | 10 | > 100 µM | 11 µM | O=C(O)[C@H]1CNCC[C@H]1O
3.2 | 9.7 | > 100 µM | > 300 µM | CC(=O)N[C@@H]1CCNC[C@@H]1C(=O)O
